M18AAP inhibitor: PfM18AAP enzyme inhibition | recombinant PfM18AAP, H-Glu-NHMec fluorogenic cleavage | inhibition, % at 7.35 µM | hit rate 1.2% among 290,000;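 active means inhibition above the campaign mean inhibition over all tested compounds plus 3 SD, cut at about 28% in these data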;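 further: 0% = plate median of test compound wells and 100% = 2 mM ZnCl2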
ALR inh: inhibitors of human sulfhydryl oxidase ALR | purified ALR, DTT oxidation, H2O2 HRP-luminol luminescence | P55789 | hit rate 3.8% among 290,000 | inhibition, % (concentration not given with the values) | AID 485317;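 active means mean replicate inhibition above about 79%, with every replicate also reaching it, limit read from the data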
Target sequence (P55789 whole entry, looked up): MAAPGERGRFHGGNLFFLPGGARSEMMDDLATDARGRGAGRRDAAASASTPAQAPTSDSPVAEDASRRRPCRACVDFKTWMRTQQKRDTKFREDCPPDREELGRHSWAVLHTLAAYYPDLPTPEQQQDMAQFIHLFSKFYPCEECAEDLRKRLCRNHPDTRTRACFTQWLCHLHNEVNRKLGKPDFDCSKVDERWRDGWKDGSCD
EBNA-1 inhibitor: blocks EBNA-1 binding to DNA | EBNA-1 DNA binding, fluorescence polarization | inhibition, % at 14.8 µM | hit rate 0.34% among 300,000 | AID 1950; in the data active means inhibition above about 28%
NS3 helicase inh: HCV NS3 helicase inhibition | NS3 helicase DNA unwinding, Cy5 molecular beacon fluorescence | inhibition, % at 10.9 µM | hit rate 0.56% among 290,000 | AID 1800;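 active means inhibition above the mean of all tested compounds plus 3 SD, set per campaign, cut at about 35% in these data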;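 further: 0% = DMSO wells and 100% = thioflavine S control wells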
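Assay system – hepatitis C virus NS3 helicase domain fragment enzyme · Buffer or medium – MOPS pH 6.5, MgCl2, DTT, Tween20, BSA · Reagent – Cy5/quencher beacon DNA duplex and ATP to start · Compound – single 10.9 µM dose · Timing – 1 h at 25 °C · Technique – Cy5 beacon fluorescence read at start and 1 h · Measure – % inhibition of unwinding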
HCV core dimer: blocks dimerization of HCV core protein. hit rate 0.33% among 300,000. TR-FRET GST/Flag-core106 dimerization, 1536-well. inhibition, % at 5 µM;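 active means inhibition above the mean of all tested compounds plus 3 SD, set per screening campaign, cut at about 45% in these data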
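System – GST-tagged and Flag-tagged HCV core protein residues 1-106 · Repeats – one well for each compound · Technique – TR-FRET 671 and 617 nm emission · Doses – one concentration, 5 µM, in 0.5% DMSO · Times – 4 h, 22.5 °C incubation · Also added – Eu donor and XL665 acceptor anti-tag antibodies · Measure – percent inhibition of core106 dimerization signal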
ZTA DNA inh: counter-screen for EBNA-1 inhibitors: inhibitors of Epstein-Barr virus ZTA. P03206. ZTA-DNA binding, fluorescence polarization. inhibition, % at 11 µM. hit rate 0.15% among 320,000; in the data active means inhibition above about 33%
Target sequence (P03206 whole entry, looked up): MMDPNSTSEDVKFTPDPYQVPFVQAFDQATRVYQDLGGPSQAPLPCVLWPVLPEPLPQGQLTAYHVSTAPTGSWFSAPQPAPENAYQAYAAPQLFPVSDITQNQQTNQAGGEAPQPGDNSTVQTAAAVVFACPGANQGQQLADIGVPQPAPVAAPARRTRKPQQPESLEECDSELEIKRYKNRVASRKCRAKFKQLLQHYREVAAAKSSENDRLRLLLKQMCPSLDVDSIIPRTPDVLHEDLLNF
Active calls of the source: *; · = not tested or not shown. Rows were chosen to be rich in hits. Some 5.2% of all compounds tested hit in one or more screens of this group.

SMILES	M18AAP inhibitor	ALR inh	EBNA-1 inhibitor	NS3 helicase inh	HCV core dimer	ZTA DNA inh
Cc1nnc2sc(SCC(=O)Nc3cccc(Cl)c3)nn2c1=O	12	98*	4	3	-2	11
CC12CCC(C(=O)N3CCN(c4ccccc4)CC3)(CC1=O)C2(C)C (stereo not drawn)	-1	99*	-5	2	-2	-8
Cc1cnc(NC(=O)Nc2ccccc2)c(C)n1	-3	18	7	-1	-5	-5
Cc1ccc(OCC(=O)N/N=C/C=C/c2ccco2)cc1	6	-18	-9	13	67*	-8
COc1cc(NC(=O)CSCc2ccccc2)c(C(=O)O)cc1OC	-3	76*	-1	5	-8	-10
CCCN(CCC)c1ccc(/C=N/NC(=O)CN2CCOCC2)cc1	10	99*	2	-4	-14	-12
CCCCc1nnc(NC(=O)C2CC(=O)N(Cc3ccccc3)C2)s1 (stereo not drawn)	-2	-1	9	5	24	13
Cc1ccc(NC(=O)CSc2nc3ccccc3nc2N2CCCC2)cc1	0	-16	3	1	10	-9
C=CCn1c(N)cc(=O)nc1SCC(=O)Nc1ccc2ccccc2c1	-6	99*	7	-2	0	-3
COc1ccc(-c2ccc(SCC(=O)Nc3cccc(C(C)=O)c3)nn2)cc1OC	0	85*	3	-3	-2	3
COc1ccccc1-n1cnnc1SCc1csc(-c2ccccc2)n1	3	-13	0	-5	6	-3
COC(=O)/C=C/C(=O)Nc1cccnc1	-4	95*	-6	1	0	9
COc1ccc(Nc2c3c(nc4ccccc24)CCCC3)cc1OC	5	99*	0	-9	8	4
Nc1ccc(C(=O)Nc2nc3ccccc3s2)cc1	3	94*	1	5	0	7
COc1ccccc1C(=O)NC(=S)Nc1ccc(NC(=O)c2ccco2)cc1	-5	-7	-1	-9	5	7
CC1Sc2ccc(C(=O)OCc3ccccc3Cl)cc2NC1=O (stereo not drawn)	·	-5	2	·	1	1
S=c1nc(-c2ccccc2Br)[nH][nH]1	23	99*	-5	-3	-6	-8
Fc1ccc2cc(-c3ccccc3F)ncc2c1	·	-2	·	·	·	·
O=C(N/N=C/c1c(O)n(Cc2ccccc2)c(=O)c2ccccc12)c1cccnc1	11	98*	-2	0	-3	-4
Cc1ccc(O)c(CNc2nc3ccccc3n2C(C)C)c1	-1	98*	1	-14	-7	-16
Cc1ccc(CNC(=O)C2CCCN(S(=O)(=O)c3cnc[nH]3)C2)cc1 (stereo not drawn)	-7	16	13	-5	-4	-11
CCN(CC)c1ccc(/C=N/NC(=O)CC(C)C)cc1	15	99*	0	8	-11	-3
COc1cccc(N2CCN(Cc3ccco3)CC2)c1	2	87*	·	13	·	·
Cc1ccccc1/C=N/Nc1nc2ccccc2c(=O)n1O	31*	0	-1	1	-6	22
Fc1ccccc1N1CCN(C2CCCN(Cc3cccc(C(F)(F)F)c3)C2)CC1 (stereo not drawn)	1	·	3	-15	-2	4
SMILES	M18AAP inhibitor	ALR inh	EBNA-1 inhibitor	NS3 helicase inh	HCV core dimer	ZTA DNA inh
COc1ccc(NC(=O)CCC(=O)c2cccs2)cc1Cl	2	-3	16	-22	11	-9
CCCCc1ccc(NC(=O)CSc2nc(=O)n(CCCN3CCOCC3)c3c2CCC3)cc1	·	99*	-10	·	-5	2
N#Cc1ccc(OCC(=O)Nc2nc(-c3ccncc3)cs2)cc1	·	-1	·	·	·	4
COc1ccc(/C=N\NS(=O)(=O)c2ccc(Cl)cc2)cc1COc1ccccc1[N+](=O)[O-]	-7	1	11	1	47*	-5
CC(=O)c1cccc(NCC(=O)Nc2cc(S(=O)(=O)N3CCCCC3)ccc2C)c1	2	3	-5	-4	29	14
Oc1ccc(Oc2ccc3c(C(F)(F)F)cc(C(F)(F)F)nc3n2)cc1	18	99*	16	-8	8	0
Cc1ccc(C(=O)NNC(=S)NC(=O)c2ccc(Cl)cc2)cc1	-2	15	4	12	0	4
N#CC(C(=O)Nc1ccccc1)=C1Nc2ccccc2N1	2	86*	-4	1	-5	-17
CCCSCCCNC(=O)c1ccc(C)c(NC(=O)C2=C(C)OCCS2)c1	-6	·	-21	0	-15	-10
COc1ccc(/C=N/NC(=O)c2cccc([N+](=O)[O-])c2)cc1O	9	68	5	1	-5	1
O=C(N/N=C/c1ccccc1)C(=O)N/N=C/c1ccccc1	15	-2	2	-2	-2	-7
CNc1ccc(Br)cc(C(=O)/C=C/c2cccc(OC)c2OC)c1=O	17	6	5	32	0	9
Cc1ccccc1NC(NC(=O)c1cccnc1)C(Cl)(Cl)Cl (stereo not drawn)	0	-3	12	2	-6	9
Cn1c(=O)c2c(ncn2CC(=O)N/N=C/C=C\c2ccccc2[N+](=O)[O-])n(C)c1=O	0	15	-9	-8	2	-4
CC(C)C(=O)n1nc(-c2cccnc2)nc1NCc1cccs1	-7	97*	4	3	0	1
COC(=O)CC(NC(=O)Nc1ccccc1F)c1ccc2c(c1)OCO2 (stereo not drawn)	-15	-5	8	-12	-4	2
Cc1cccc(-c2nc(CS(=O)CC(=O)N3CC(C)CC(C)C3)c(C)o2)c1 (stereo not drawn)	-8	96*	-6	-5	3	14
Cc1c(Cc2ccccc2)c(=O)oc2cc(O)cc(O)c12	7	78*	3	11	5	17
Cc1cccc2cc3c(nc12)SC(=NCC1CCCO1)N(Cc1ccco1)C3 (stereo not drawn)	-2	-11	13	19	79*	-1
Cc1c(O)c(CN2CCCC2)cc2c1oc(=O)c1ccccc12	2	85*	-3	-5	5	-20
Cc1ccc(-c2ccc(C)c(N)c2C)c(C)c1N	0	83*	-8	1	-1	1
CCN(C(=O)COC(=O)/C=C/c1ccc(OC(F)F)c(OC)c1)C1CCS(=O)(=O)C1 (stereo not drawn)	·	3	·	·	·	12
O=C(NC(=S)NNC(=O)c1cccs1)c1ccc(Br)o1	10	99*	2	4	-1	1
COc1ccccc1NS(=O)(=O)c1cccc(C(=O)N/N=C(\C)c2ccc(-n3ccnc3)cc2)c1	30*	0	2	-6	1	13
